Screening results as filed in PubChem BioAssay.
Most compounds without a hit are left out; they make up all but 1.7% or so of the library.
UCH37 inh = inhibitors of human UCH37 deubiquitinase, primary screen, biochemical, Ub-AMC cleavage, fluorescence. inhibition, % (test concentration not listed). 0.33% of 330,000 active. purified proteasome/UCH37. Ubiquitin carboxyl-terminal hydrolase isozyme L5 (Homo sapiens), Q9Y5K5;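 active means mean inhibition over replicate wells above about 20%, limit read from the data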
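Material: human UCH37 enzyme supplied as purified proteasome complex / Amount: 0.15 nM proteasome as dispensed / Buffer or medium: pH 7.4 Tris-HCl (50 mM) with ovalbumin, ATP-MgCl2, DTT / Times: preincubation 30 min, reaction 25 min, room temperature / Technique: AMC fluorescence from Ub-AMC cleavage, excitation 355 nm, emission 460 nm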
PLCb3 inh = human PLC-beta3 inhibitors, primary screen, biochemical, fluorescence; Purified PLC-beta3, fluorogenic substrate; inhibition, % at 12.2 µM; 0.18% of 370,000 active; AID 720704, 2013
Rpn11 inh = Rpn11 (PSMD14) deubiquitinase inhibitors, primary screen, biochemical, fluorescence polarization, uHTS; human 26S proteasome, Ub4-pepOG fluorescence polarization; 20S core pre-blocked with epoxomicin; inhibition, % at 20 µM; 26S proteasome non-ATPase regulatory subunit 14 (Homo sapiens), O00487; 0.59% of 360,000 active;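 active means inhibition at 20 µM, scaled to each plate's controls, above about 33%, limit read from the data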
PLCg1 inh = PLC-gamma1 enzyme inhibitors, primary screen, biochemical, fluorescence, purified enzyme. 1-phosphatidylinositol 4,5-bisphosphate phosphodiesterase gamma-1 (Homo sapiens), P19174. 0.84% of 370,000 active. inhibition, % at 12.2 µM. AID 720700, 2013. fluorogenic substrate; in the data active means inhibition above about 9.5%
Target sequence (P19174 whole entry, looked up): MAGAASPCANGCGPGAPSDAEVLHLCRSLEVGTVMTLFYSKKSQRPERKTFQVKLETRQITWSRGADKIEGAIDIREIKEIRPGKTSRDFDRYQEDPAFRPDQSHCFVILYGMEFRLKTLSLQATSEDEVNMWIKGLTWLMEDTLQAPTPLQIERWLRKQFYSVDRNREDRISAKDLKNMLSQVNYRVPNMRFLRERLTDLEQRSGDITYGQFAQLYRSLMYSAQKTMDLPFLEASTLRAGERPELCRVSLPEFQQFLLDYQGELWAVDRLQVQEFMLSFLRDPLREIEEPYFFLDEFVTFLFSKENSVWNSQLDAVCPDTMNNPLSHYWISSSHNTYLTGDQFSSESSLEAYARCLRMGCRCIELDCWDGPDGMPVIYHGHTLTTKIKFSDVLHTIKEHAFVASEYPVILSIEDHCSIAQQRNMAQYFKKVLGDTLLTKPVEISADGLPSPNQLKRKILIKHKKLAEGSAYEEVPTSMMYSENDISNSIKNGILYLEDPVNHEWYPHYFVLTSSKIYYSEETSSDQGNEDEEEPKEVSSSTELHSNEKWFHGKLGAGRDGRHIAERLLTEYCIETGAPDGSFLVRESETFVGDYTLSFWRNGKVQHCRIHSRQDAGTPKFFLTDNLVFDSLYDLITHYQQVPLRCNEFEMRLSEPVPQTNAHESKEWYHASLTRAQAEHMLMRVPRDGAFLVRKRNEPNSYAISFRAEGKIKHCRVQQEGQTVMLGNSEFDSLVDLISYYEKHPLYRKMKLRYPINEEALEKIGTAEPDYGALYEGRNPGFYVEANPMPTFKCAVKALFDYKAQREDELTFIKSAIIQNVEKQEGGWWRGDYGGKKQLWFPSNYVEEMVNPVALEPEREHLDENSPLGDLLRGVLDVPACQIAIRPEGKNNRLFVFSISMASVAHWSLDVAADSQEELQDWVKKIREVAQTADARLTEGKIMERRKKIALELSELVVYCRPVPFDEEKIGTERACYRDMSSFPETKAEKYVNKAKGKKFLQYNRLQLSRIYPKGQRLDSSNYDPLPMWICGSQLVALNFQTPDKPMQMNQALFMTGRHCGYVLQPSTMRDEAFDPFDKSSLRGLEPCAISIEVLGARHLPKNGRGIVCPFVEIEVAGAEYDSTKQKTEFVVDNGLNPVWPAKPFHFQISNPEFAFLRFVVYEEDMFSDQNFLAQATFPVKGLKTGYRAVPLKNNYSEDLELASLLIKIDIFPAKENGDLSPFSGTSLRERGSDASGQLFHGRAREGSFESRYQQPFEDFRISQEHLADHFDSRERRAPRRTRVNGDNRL
PLCg1 ctr = PLC-gamma1 enzyme inhibitors, counter-screen for PLC-beta3 inhibitor project, biochemical, fluorescence | shares compounds with PLCg1 inh | purified PLC-gamma1, fluorogenic substrate | inhibition, % at 12.3 µM | 3.1% of 3,300 active | AID 743258, 2014; in the data active means inhibition above about 9.5%
PLCbeta3 conf = PLC-beta3 inhibitor confirmation, biochemical, fluorescence, purified enzyme. shares compounds with PLCg1 inh. fluorogenic substrate fluorescence. inhibition, % at 12.3 µM. 1% of 3,300 active. AID 743261, 2014
Large screens that a line does not name were inactive (follow-up assays come after a bar, where shown). Unless noted, no stated cut-off is given here; in the data, active means inhibition above about 11%; inactive means the rest.

Cc1ccc[n+](/C(=C\C(=C=[N-])C#N)C(=O)c2ccc(Cl)cc2)c1	UCH37 inh 21, PLCg1 inh 9.7 | PLCg1 ctr inactive | PLCbeta3 conf inactive
O=C(Cn1cnc2c(nnn2-c2cccc(F)c2)c1=O)Nc1ccc2c(c1)OCCO2	none
CC(Oc1ccccc1)C(=O)Nc1cccc(NC(=O)c2ccco2)c1 (stereo not drawn)	PLCg1 inh 11 | PLCg1 ctr inactive | PLCbeta3 conf inactive
COc1ccc(C(=O)N[C@H](C(=O)NCC2CCCCC2)C(C)C)cc1	PLCg1 inh 12 | PLCg1 ctr inactive | PLCbeta3 conf inactive
O=C1NC(=S)S/C1=C\c1ccc(SCc2ccccc2)o1	Rpn11 inh 84, PLCg1 inh 57 | PLCg1 ctr 29 | PLCbeta3 conf inactive
O=[N+]([O-])c1ccc(Nc2ccccc2O)c([N+](=O)[O-])c1	PLCg1 inh 9.5 (no result: UCH37 inh) | PLCg1 ctr inactive | PLCbeta3 conf inactive
C[C@@]12C(=O)N(c3cccc(F)c3)C(=O)N1[C@@H]1c3ccccc3OC[C@@H]1[C@H]2c1ccccc1	PLCg1 inh 10.0 | PLCg1 ctr inactive | PLCbeta3 conf inactive
CCOc1ccc(NC(=O)NCc2ccc3c(c2)OCO3)cc1	PLCg1 inh 9.5 | PLCg1 ctr inactive | PLCbeta3 conf inactive
Cc1cc(C(=O)NCc2ccc3c(c2)OCO3)c(C)o1	none
CCCS(=O)(=O)N1CCC(C(=O)NCCN2CCC(Cc3ccccc3)CC2)CC1	PLCb3 inh 13, PLCg1 inh 15 | PLCg1 ctr inactive | PLCbeta3 conf inactive
Clc1ccc(N2CCN(N=Cc3ccncc3)CC2)cc1	none (no result: PLCb3 inh, Rpn11 inh, PLCg1 inh)
COc1ccc(S(=O)(=O)Nc2c(F)cccc2F)cc1	PLCg1 inh 14 | PLCg1 ctr inactive | PLCbeta3 conf inactive
Cc1ccccc1NS(=O)(=O)c1cccc2nonc12	none
CN1C(=O)c2cc(NC(=O)Nc3ccccc3F)ccc2OC[C@H]2O[C@@H](CC(=O)NCc3ccc(-c4ccccc4)cc3)CC[C@@H]21	PLCg1 inh 12 (no result: UCH37 inh, Rpn11 inh) | PLCg1 ctr 13 | PLCbeta3 conf 12
CCOc1ccc2nc(SCC(=O)NCc3ccc4c(c3)OCO4)[nH]c2c1	PLCg1 inh 13 | PLCg1 ctr inactive | PLCbeta3 conf inactive
O=c1c(Cl)c(NN=Cc2ccc(Cl)cc2)cnn1-c1ccccc1	none (no result: PLCb3 inh, Rpn11 inh, PLCg1 inh)
Cc1cnc(CNC(=O)c2ccc3sc([C@H]4C[C@H](O)[C@@H](CO)O4)nc3c2)cn1	PLCg1 inh 10 (no result: UCH37 inh) | PLCg1 ctr inactive | PLCbeta3 conf inactive
C#CCOCCOCCOCCNc1nc(N2CCN(C(=O)CCCCCCCCCCNC(=O)[C@H](CCCCN)n3cc(CCO)nn3)CC2)nc(N2CCN(C(=O)CCCCCCCCCCNC(=O)[C@H](CCCCN)n3cc(C[C@@H](C)CC)nn3)CC2)n1	none (no result: PLCb3 inh, Rpn11 inh, PLCg1 inh)
C[C@H]1CCC[C@]2(O[C@@H](CCO)C[C@@H](O)[C@@H]2O)O1	PLCg1 inh 9.9 | PLCg1 ctr inactive | PLCbeta3 conf inactive
CCOc1ccc2nc(SCC(=O)Nc3ncccn3)[nH]c2c1	PLCg1 inh 11 | PLCg1 ctr inactive | PLCbeta3 conf inactive
O=C(Nc1ncc2c(n1)CC(c1cccc(Cl)c1)CC2=O)c1ccco1 (stereo not drawn)	PLCg1 inh 19 | PLCg1 ctr inactive | PLCbeta3 conf inactive
Nc1nonc1-n1nnc(C(=O)NN=Cc2ccccc2F)c1CN1CCOCC1	none (no result: PLCb3 inh, Rpn11 inh, PLCg1 inh)
COC(=O)NN=C(c1ccccc1)C1CCCCC1	none (no result: PLCb3 inh, Rpn11 inh, PLCg1 inh)
O=C(/C=C/c1cccc2ccccc12)c1ccncc1	none
COc1ccccc1CNC(=O)CC(C)=NNC(=O)Cc1ccc(OC)c(OC)c1	none (no result: PLCb3 inh, Rpn11 inh, PLCg1 inh)
CC(=O)Nc1nnc(CCS(=O)(=O)c2ccc(C)c(C)c2)s1	PLCg1 inh 14 | PLCg1 ctr inactive | PLCbeta3 conf inactive
Cc1ccc(N(CC(=O)NN=Cc2cccs2)S(C)(=O)=O)cc1Cl	none (no result: PLCb3 inh, Rpn11 inh, PLCg1 inh)
CCn1c(C)nnc1SCC(=O)Nc1ccc2c(c1)OCCO2	PLCg1 inh 9.9 | PLCg1 ctr inactive | PLCbeta3 conf inactive
O=C(N/N=C\c1ccc(Cl)cc1)C1=NOC2COC3(CCN(c4ccc([N+](=O)[O-])cc4)CC3)OCC12 (stereo not drawn)	PLCb3 inh 13, PLCg1 inh 14 (no result: UCH37 inh) | PLCg1 ctr inactive | PLCbeta3 conf inactive
O/N=C(/c1ccccc1)c1cc2cc(Br)cc(Br)c2o1	PLCg1 inh 12 (no result: UCH37 inh) | PLCg1 ctr inactive | PLCbeta3 conf inactive
Cc1c(/C(O)=C2/C(=O)C(=O)N(CCN3CCOCC3)C2c2cccs2)cnn1-c1ccccc1 (stereo not drawn)	none
COc1cc2c(-c3ccccc3)c(C)oc2cc1C=NNC(N)=S	none (no result: PLCb3 inh, Rpn11 inh, PLCg1 inh)
COC(=O)/C=C(\C)NC(=O)c1ccccc1Cl	PLCb3 inh 11 | PLCg1 ctr inactive | PLCbeta3 conf inactive
CCNC(=O)C[C@H]1CC[C@H]2[C@@H](COc3ccc(NC(=O)c4ccc5c(c4)OCO5)cc3C(=O)N2C)O1	PLCg1 inh 9.6 (no result: UCH37 inh, Rpn11 inh) | PLCg1 ctr 15 | PLCbeta3 conf 14
O=C1c2ccccc2C(=O)c2[nH]cnc21	none (no result: UCH37 inh)
CC(=Nn1cnnc1)c1ccccc1	none (no result: PLCb3 inh, Rpn11 inh, PLCg1 inh)
Cc1ccc(NC(=O)C(C)SCc2nc3sc(C)c(C)c3c(=O)[nH]2)nc1 (stereo not drawn)	none
CCOc1cc(C(=O)NN=C(C)Cc2ccc(OC)cc2)cc(OCC)c1OCC	none (no result: PLCb3 inh, Rpn11 inh, PLCg1 inh)
CCN1C(=O)C(CC(=O)Nc2cccc(C(C)=O)c2)SC1=Nc1ccccn1 (stereo not drawn)	none (no result: PLCb3 inh, Rpn11 inh, PLCg1 inh)
OCC[C@H]1C[C@H](O)[C@@H](O)[C@]2(CCCc3ccccc3O2)O1	PLCb3 inh 11 | PLCg1 ctr inactive | PLCbeta3 conf inactive
Cc1onc(-c2ccccc2)c1C(=O)NN=Cc1ccco1	none (no result: PLCb3 inh, Rpn11 inh, PLCg1 inh)
Cc1nn(C)cc1C=NNC(=O)C(C)(C)Oc1ccc(Cl)cc1	none (no result: PLCb3 inh, Rpn11 inh, PLCg1 inh)
CON=CCC(=O)Nc1ccc(Cl)c(Cl)c1	none (no result: PLCb3 inh, Rpn11 inh, PLCg1 inh)
CC(NS(=O)(=O)c1ccc2c(c1)C(=O)c1cc(S(=O)(=O)NC(C)C(=O)O)ccc1-2)C(=O)O (stereo not drawn)	PLCg1 inh 15 | PLCg1 ctr inactive | PLCbeta3 conf inactive
O=C(CN1C(=O)c2ccccc2S1(=O)=O)N1CCN(c2ccc(F)cc2)CC1	PLCg1 inh 11 | PLCg1 ctr inactive | PLCbeta3 conf inactive
Cc1ccc(-c2nnc(SCC(=O)NC3CCCC3)n2C)cc1	PLCg1 inh 11 | PLCg1 ctr inactive | PLCbeta3 conf inactive
Cc1sc2nc(CSC(C)C(=O)Nc3ccccn3)[nH]c(=O)c2c1C (stereo not drawn)	none
Cc1ccc(OCC(=O)Nc2cccc3nsnc23)c(C)c1	none
CC(C)Oc1ccc(C(=O)Nc2ccc([N+](=O)[O-])cc2)cc1	PLCg1 inh 10 | PLCg1 ctr inactive | PLCbeta3 conf inactive
Cc1ccc(-n2nc3c(c2NC(=O)c2ccc4c(c2)OCO4)CS(=O)C3)cc1 (stereo not drawn)	PLCg1 inh 11 | PLCg1 ctr inactive | PLCbeta3 conf inactive
O=S1(=O)NC2c3ccccc3CC2O1 (stereo not drawn)	none
